Assay results reported in ChEMBL document CHEMBL1134576, “Discovery of potent antagonists of leukocyte function-associated antigen-1/intercellular adhesion molecule-1 interaction. 3. Amide (C-ring) structure-activity relationship and improvement of overall properties of arylthio cinnamides” (J Med Chem, 2001).

Tests used:
[1] = target: Intercellular adhesion molecule (ICAM-1), Integrin alpha-L/beta-2 (Homo sapiens, UniProt P05107+P20701); assay: Ability to antagonise the Leukocyte function-associated Antigen-1/ Intracellular Adhesion molecule-1 interaction (LFA-1/ICAM-1); format: functional
[2] = Percent oral bioavailability after po dose; format: ADME, organism-based; conditions: eutheria, in vivo
[3] = Cmax value after po dose; format: ADME, organism-based; set-up: route oral; conditions: in vivo
[4] = Water solubility
[5] = Clearance after iv dose
[6] = Oral bioavailability in rat; format: ADME, organism-based; conditions: in vivo
Method in brief: (§1)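 Rats (n = 4/group) received 5 mg/kg either iv as a slow jugular bolus or po by gavage. The terminal-phase rate constant gave t1/2 and AUC extrapolated to infinity. F compares oral with iv AUC.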

[7] = Mean residence time after po dose in rat; format: ADME, organism-based; conditions: in vivo; method in brief: as §1
[8] = Half life period after iv dose in rat; format: ADME, organism-based; conditions: in vivo; method in brief: as §1
[9] = test system: Rattus norvegicus; assay: Cmax value after po dose in rat; format: ADME, organism-based; set-up: route oral; conditions: in vivo; method in brief: as §1
[10] = test system: JY; assay: Inhibition of JY8 cell adhesion process (The assay was run with 1% fetal bovine serum); format: functional, cell-based; conditions: Homo sapiens, JY-8
Method in brief: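 JY-8 cells […] in the presence of 1% fetal bovine serum. Six concentrations from 6.4 × 10^-9 to 2 × 10^-5 were run in duplicate. IC50 is the mean of repeat measurements, with the range given.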

[11] = Clearance after iv dose in rat; conditions: in vivo

Intercellular adhesion molecule (ICAM-1), Integrin alpha-L/beta-2, sequence (P20701 whole entry): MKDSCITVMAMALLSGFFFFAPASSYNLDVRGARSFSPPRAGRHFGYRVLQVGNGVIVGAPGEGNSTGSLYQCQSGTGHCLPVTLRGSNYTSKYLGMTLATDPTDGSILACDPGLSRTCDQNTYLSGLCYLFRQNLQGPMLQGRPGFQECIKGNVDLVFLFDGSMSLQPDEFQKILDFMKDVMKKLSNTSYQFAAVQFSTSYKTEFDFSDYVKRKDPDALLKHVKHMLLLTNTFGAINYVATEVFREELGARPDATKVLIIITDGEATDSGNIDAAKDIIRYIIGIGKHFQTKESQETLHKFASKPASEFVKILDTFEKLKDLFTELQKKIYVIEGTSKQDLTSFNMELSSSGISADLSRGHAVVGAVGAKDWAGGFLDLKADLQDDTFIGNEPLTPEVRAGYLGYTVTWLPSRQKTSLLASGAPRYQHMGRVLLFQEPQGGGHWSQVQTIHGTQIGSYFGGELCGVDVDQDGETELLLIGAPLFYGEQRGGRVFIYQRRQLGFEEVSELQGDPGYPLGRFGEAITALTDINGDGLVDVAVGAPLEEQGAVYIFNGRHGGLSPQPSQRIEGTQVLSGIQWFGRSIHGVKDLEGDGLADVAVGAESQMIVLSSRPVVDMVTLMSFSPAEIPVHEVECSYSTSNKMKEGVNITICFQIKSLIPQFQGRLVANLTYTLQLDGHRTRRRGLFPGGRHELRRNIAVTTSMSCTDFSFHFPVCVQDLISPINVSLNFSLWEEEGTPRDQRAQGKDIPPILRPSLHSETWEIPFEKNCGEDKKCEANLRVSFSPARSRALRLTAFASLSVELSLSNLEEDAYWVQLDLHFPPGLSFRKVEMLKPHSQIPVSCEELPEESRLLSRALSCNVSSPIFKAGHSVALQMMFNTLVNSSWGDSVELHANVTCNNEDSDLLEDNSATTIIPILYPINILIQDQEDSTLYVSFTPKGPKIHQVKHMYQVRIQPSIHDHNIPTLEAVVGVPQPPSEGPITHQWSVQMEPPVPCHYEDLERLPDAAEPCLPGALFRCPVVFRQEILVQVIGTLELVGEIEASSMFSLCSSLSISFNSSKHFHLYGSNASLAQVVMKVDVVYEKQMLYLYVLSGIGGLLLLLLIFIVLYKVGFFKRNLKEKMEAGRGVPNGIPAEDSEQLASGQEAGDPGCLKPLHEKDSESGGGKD
Intercellular adhesion molecule (ICAM-1), Integrin alpha-L/beta-2, sequence (P05362 whole entry, further chain): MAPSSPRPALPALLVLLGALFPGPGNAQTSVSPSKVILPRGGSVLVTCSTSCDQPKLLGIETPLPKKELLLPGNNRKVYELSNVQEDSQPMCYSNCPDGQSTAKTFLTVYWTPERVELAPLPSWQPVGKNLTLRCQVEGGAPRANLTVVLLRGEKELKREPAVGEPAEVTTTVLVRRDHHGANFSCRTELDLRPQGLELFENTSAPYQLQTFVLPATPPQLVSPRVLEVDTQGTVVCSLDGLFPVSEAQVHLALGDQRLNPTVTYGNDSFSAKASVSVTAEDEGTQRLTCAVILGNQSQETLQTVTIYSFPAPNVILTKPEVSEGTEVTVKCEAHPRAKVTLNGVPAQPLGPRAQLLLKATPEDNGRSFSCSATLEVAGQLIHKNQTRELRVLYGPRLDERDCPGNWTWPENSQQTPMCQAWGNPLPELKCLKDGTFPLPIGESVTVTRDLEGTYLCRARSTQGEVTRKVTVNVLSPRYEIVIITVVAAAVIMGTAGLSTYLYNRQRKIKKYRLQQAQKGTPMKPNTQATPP
Intercellular adhesion molecule (ICAM-1), Integrin alpha-L/beta-2, sequence (P05107 whole entry): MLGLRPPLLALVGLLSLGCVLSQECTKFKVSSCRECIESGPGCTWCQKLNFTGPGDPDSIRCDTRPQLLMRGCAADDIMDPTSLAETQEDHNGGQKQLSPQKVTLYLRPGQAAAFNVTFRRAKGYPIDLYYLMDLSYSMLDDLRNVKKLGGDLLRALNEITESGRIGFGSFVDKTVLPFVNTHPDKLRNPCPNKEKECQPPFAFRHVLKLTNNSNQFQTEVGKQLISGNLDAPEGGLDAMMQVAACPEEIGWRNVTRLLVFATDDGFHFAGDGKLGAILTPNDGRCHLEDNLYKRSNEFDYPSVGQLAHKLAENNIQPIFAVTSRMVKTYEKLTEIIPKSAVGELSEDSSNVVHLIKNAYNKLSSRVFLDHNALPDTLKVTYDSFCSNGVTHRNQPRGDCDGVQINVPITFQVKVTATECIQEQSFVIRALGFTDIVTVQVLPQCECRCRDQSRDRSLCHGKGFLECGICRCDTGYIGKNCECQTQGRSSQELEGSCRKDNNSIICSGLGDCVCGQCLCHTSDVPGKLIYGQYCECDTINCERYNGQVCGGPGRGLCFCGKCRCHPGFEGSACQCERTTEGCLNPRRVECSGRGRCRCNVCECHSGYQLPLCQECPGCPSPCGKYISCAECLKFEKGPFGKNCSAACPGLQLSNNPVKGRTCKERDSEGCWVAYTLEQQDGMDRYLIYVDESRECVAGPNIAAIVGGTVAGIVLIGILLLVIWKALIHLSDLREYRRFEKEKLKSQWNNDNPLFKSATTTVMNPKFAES

**Q.** For CC(C)c1ccccc1Sc1ccc(/C=C/C(=O)N2CCC(S(=O)(=O)O)CC2)cc1[N+](=O)[O-], which IC50 [1] is on record?
**A.** The IC50 was 90 nM.

**Q.** Which results are given for CC(=O)N1CCN(C(=O)/C=C/c2ccc(Sc3ccccc3C(C)C)c([N+](=O)[O-])c2)CC1 [A-286982]?
**A.** bioavailability [2]: 0%; Cmax [3]: 0 ug m l-1; Solubility [4]: < 1 µg/mL; clearance [5]: 45 mL/min/kg

**Q.** For CC(C)c1ccccc1Sc1ccc(/C=C/C(=O)N2CCC(C(=O)O)CC2)cc1[N+](=O)[O-], which bioavailability [6] is on record?
**A.** Its bioavailability is 21%.

**Q.** What about the MRT [7] of the same molecule?
**A.** The MRT was 3.5 h.

**Q.** What about the half-life [8] of the same molecule?
**A.** Its half-life is 1.15 h.

**Q.** What about the Cmax [9] of the same molecule?
**A.** Its Cmax is 0.5 ug m l-1.

**Q.** What about the IC50 [10] of the same molecule?
**A.** The IC50 was 165 nM.

**Q.** What about the IC50 [1] of the same molecule?
**A.** The IC50 was 31 nM.

**Q.** What about the clearance [11] of the same molecule?
**A.** Its clearance is 13.2 mL/min/kg.

**Q.** With COC(=O)N1CCN(C(=O)/C=C/c2ccc(Sc3ccccc3C(C)C)c([N+](=O)[O-])c2)C(C(=O)O)C1 (centres undefined) as the molecule, how does the IC50 [1] read?
**A.** Its IC50 is 130 nM.

**Q.** For CC(C)c1ccccc1Sc1ccc(/C=C/C(=O)N2CCN(C(=O)c3ccncc3)CC2)cc1[N+](=O)[O-], which IC50 [10] is on record?
**A.** Its IC50 is 20 nM.

**Q.** And the IC50 [1]?
**A.** Its IC50 is 66 nM.

**Q.** Which IC50 [1] does the source give for CNC(=O)N1CCN(C(=O)/C=C/c2ccc(Sc3ccccc3C(C)C)c([N+](=O)[O-])c2)CC1 here?
**A.** Its IC50 is 25 nM.

**Q.** What does the source list for CC(C)c1ccccc1Sc1ccc(/C=C/C(=O)N2CCC(=O)CC2)cc1[N+](=O)[O-]?
**A.** IC50 [10]: 240 nM; IC50 [1]: 60 nM

**Q.** With CC(C)c1ccccc1Sc1ccc(/C=C/C(=O)N2CCNCC2)cc1[N+](=O)[O-] as the molecule, how does the IC50 [1] read?
**A.** Its IC50 is 450 nM.

**Q.** For CC(C)c1ccccc1Sc1ccc(/C=C/C(=O)N2CCC3(CC2)OCCO3)cc1[N+](=O)[O-], which IC50 [1] is on record?
**A.** The IC50 was 55 nM.

**Q.** Which results are given for O=C(O)C1CCN(C(=O)/C=C/c2ccc(Sc3ccc4c(c3)OCCO4)c(C(F)(F)F)c2)CC1?
**A.** bioavailability [6]: 39%; MRT [7]: 6.7 h; half-life [8]: 3.9 h; Cmax [9]: 2.8 ug m l-1; IC50 [10]: 150 nM; IC50 [1]: 30 nM; clearance [11]: 2 mL/min/kg

**Q.** Which results are given for CC(C)c1ccccc1Sc1ccc(/C=C/C(=O)N2CCCC(C(=O)O)C2)cc1[N+](=O)[O-] (centres undefined)?
**A.** bioavailability [6]: 19%; MRT [7]: 11.3 h; half-life [8]: 0.4 h; Cmax [9]: 0.45 ug m l-1; IC50 [10]: 90 nM; IC50 [1]: 30 nM; clearance [11]: 35 mL/min/kg
